# Bioassay records (PubChem)
# Only some compounds are listed: those with a hit (about 3.9% of all), similar ones and a draw of the others.
# TMEM16A act: activators or potentiators of mouse TMEM16A chloride channel | HEK293 TMEM16A/YFP-H148Q/I152L, iodide quench fluorescence; active compounds read low | B-score at 10 µM | hit rate 0.3% among 340,000 | AID 623877;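 active = fluorescence-ratio B-score plate-corrected deviation score at least 3 library SD below zero, with starting fluorescence score within 5 deviations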;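 note: channel opened by trigger with iodide after compound preincubation; score built on the fluorescence ratio of max minus min over baseline; more negative score means more quench and so TMEM16A activation or potentiation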
# CRFR2-BP ag: agonists of human CRF-binding protein/CRF-R2 receptor complex; HEK293 CRF-R2/CRF-BP, calcium dye fluorescence (FLIPR); percent of saturating CRF peptide response; activation, % at 13.2 µM; hit rate 0.46% among 350,000;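 active = activation of at least 50%, plus an integration ratio under a set limit after plate pattern correction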
# TMEM16A inh: blocks the mouse calcium-activated chloride channel TMEM16A; Q8BHY3; HEK293 TMEM16A/YFP iodide influx fluorescence, ionomycin; normalized B-score (activity score, 25-100; higher = stronger inhibition) at 10 µM; hit rate 1.2% among 310,000; AID 588511;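 active = ratio plate-corrected score three or more library SD toward inhibition, starting fluorescence score within five deviations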;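 note: score derived from kinetic fluorescence span divided by baseline fluorescence per well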
# TAAR1 antagonist: antagonists of human TAAR1; CHO RD-HGA16 TAAR1, Fluo-8 calcium fluorescence, antagonist; inhibition, % at 3 µM; hit rate 1.5% among 360,000;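 active = inhibition above a per-plate cutoff, the mean inhibition of test compounds on that plate plus 3 SD, cut at about 49% in these data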
# Target sequence (Q96RJ0 whole entry, looked up): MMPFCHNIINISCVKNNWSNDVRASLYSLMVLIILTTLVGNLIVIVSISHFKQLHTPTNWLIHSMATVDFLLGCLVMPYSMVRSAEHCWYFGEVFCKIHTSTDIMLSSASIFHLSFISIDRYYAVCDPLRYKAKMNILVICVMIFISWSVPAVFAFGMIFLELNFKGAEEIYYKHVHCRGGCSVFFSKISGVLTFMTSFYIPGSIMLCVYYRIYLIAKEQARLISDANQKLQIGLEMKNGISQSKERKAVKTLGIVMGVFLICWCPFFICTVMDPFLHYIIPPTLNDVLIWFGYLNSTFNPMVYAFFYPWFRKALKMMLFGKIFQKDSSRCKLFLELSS
#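 Material: CHO RD-HGA16 cells bearing hTAAR1; compound dosing: one-point dosing, 3 µM nominal final; schedule: dye loading 75 min at 37 °C, then 30 min room temperature; measured by: calcium fluorescence with Fluo-8; control set: vehicle and agonist controls; replication: n of 1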
# TAAR1 ag: human TAAR1 agonism | Q96RJ0 | CHO RD-HGA16 TAAR1, Fluo-8 calcium fluorescence; vehicle wells 0%, saturating PEA agonist 100% | activation, % at 3 µM | hit rate 0.99% among 360,000 | AID 624467;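 active = activation above the mean activation of all test compounds in the run plus 3 SD, cut at about 38% in these data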
#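 Assay system – CHO-derived RD-HGA16 cells with stable Gα16 and human TAAR1 · Compound dosing – one-point dosing at 3 µM (nominal) · Incubation – 17-24 h seeding, 75 min 37 °C dye, 30 min RT · Measured by – kinetic Fluo-8 calcium fluorescence · Control set – DMSO vehicle as 0%, PEA at EC100 as 100% · Repeats – single well for each compound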
# CRFBP-R2 block: antagonists of CRF-binding protein/CRF-R2 receptor complex. HEK293 CRF-R2/CRF-BP, CRF-induced calcium fluorescence. inhibition, % at 11.8 µM. hit rate 0.59% among 350,000;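 active = inhibition of the ligand-induced calcium signal above about 50% at the single tested concentration, limit read from the data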
# TAAR1 ag confirm: human TAAR1 agonism, confirmed | hit rate 82% among 2,400 | CHO RD-HGA16 TAAR1, Fluo-8 calcium fluorescence; scaled: DMSO 0%, maximal phenethylamine 100% | activation, % at 3 µM | shares compounds with TAAR1 ag | AID 651783;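 active = activation above a cutoff set at the run's mean compound activation plus 3 SD, cut at about 39% in these data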
# Ga16 ag counter: counter-screen for TAAR1 agonists: nonselective agonists in parental cells | hit rate 50% among 2,400 | shares compounds with TAAR1 ag | activation, % at 3 µM | CHO-Ga16 parental, Fluo-8 calcium fluorescence; normalized to maximal ATP response, DMSO zero;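 active = activation above the run cutoff, the mean activation over all tested wells plus 3 SD, cut at about 12% in these data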
# TAAR1 desensitize: TAAR1 response desensitization, agonist counter-screen; shares compounds with TAAR1 ag; CHO RD-HGA16 hTAAR1, Fluo-8 calcium, beta-PEA response inhibition; inhibition, % at 3 µM; hit rate 46% among 2,400; AID 651951;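 active = inhibition above the run cutoff, the mean inhibition of all test compounds plus 3 SD, cut at about 49% in these data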;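 note: beta-PEA stimulus applied at its EC80; loss of beta-PEA calcium signal after compound pretreatment read as receptor desensitization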
# Ga16 antag count: counter-screen for TAAR1 agonists: nonselective Ga16 antagonists; hit rate 39% among 2,400; inhibition, % at 3 µM; shares compounds with TAAR1 ag; CHO-Ga16 ATP-induced calcium, Fluo-8 fluorescence;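 active = inhibition above the plate's mean compound inhibition plus 3 SD, computed per plate, cut at about 22% in these data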
# Numbers stand for hits; – = inactive; · = not tested or not shown.
SMILES,TMEM16A act,CRFR2-BP ag,TMEM16A inh,TAAR1 antagonist,TAAR1 ag,CRFBP-R2 block,TAAR1 ag confirm,Ga16 ag counter,TAAR1 desensitize,Ga16 antag count
O=C(Nc1ccccc1)Nc1ccno1,–,–,–,–,48,–,87,–,67,–
CN(C)C1=NC[C@H](Cc2ccccc2)N1CCCC1CCCC1,–,–,–,–,45.0,–,–,–,–,–
COc1ccc(S(=O)(=O)N2CCN(c3ncccn3)CC2)cc1[N+](=O)[O-],–,–,–,–,94,–,–,–,–,–
O=C(NCCc1ccccc1)c1ccc2c(c1)OCCCO2,–,–,–,–,45.6,–,60.3,–,–,–
Nc1nonc1-n1nnc(C(=O)N/N=C/c2ccco2)c1-c1ccccc1,–,–,–,–,100,–,72,47,–,–
CN(C)c1nc(N(C)C)nc(N(C)C)n1,–,–,–,–,–,–,·,·,·,·
Cc1cccc(C)c1Cn1c(C)c(C(=O)NCc2ccc([N+](=O)[O-])cc2)sc1=O,·,·,·,49,62,·,47,29,53,41
Cc1ccc(S(=O)(=O)N2CCOCC2)cc1C(=O)Nc1ccc2c(c1)OCCO2,–,–,·,–,–,–,·,·,·,·
COc1cccc(OC)c1NC(=O)Cc1nn(C)c(=O)c2ccccc12,–,–,–,–,–,–,·,·,·,·
COC(=O)[C@@]12C[C@@H](CC(=O)NCC3CCCCC3)C(=O)N(CCc3ccc(OC)c(OC)c3)C1=CCC(C)(C)C2,·,·,·,–,–,·,·,·,·,·
CCC(=O)N1c2ccccc2NC2=C(C(=O)CC(c3ccco3)C2)C1c1ccco1 (stereo unspecified),–,–,–,–,–,–,·,·,·,·
C/C(=N\NC(=O)c1nnn(-c2nonc2N)c1-c1cccs1)c1ccc(C)cc1,–,–,–,–,103.5,–,104.0,71.6,–,–
Cc1ccccc1C(=O)N[C@H](C(=O)N1CCC[C@H]1C(=O)NCCc1ccccc1Cl)c1ccccc1,·,·,·,–,53,·,75,–,79,–
Cc1cccc(C(CC(=O)NCCc2ccccc2)c2ccccc2)c1O (stereo unspecified),–,–,–,–,66.3,–,91.6,–,61.1,–
COc1ccc(CN(C)C(=O)CNC(=O)Cc2cccc3ccccc23)c(OC)c1OC,–,–,–,–,–,–,·,·,·,·
Cc1nc(-c2ccccc2)sc1-c1n[nH]c(=S)n1C,–,–,–,–,–,–,·,·,·,·
COc1ccc(Cn2c(-c3ccc(C)cc3)nc3c(c(=O)c4ccccc4n3C)c2=O)cc1,–,–,–,57.8,91.5,–,84.9,52.9,67.9,41.7
CC/C(=N/NC(=O)c1ccccc1O)c1c(C)[nH]n(-c2ccccc2)c1=O,–,–,–,–,–,–,·,·,·,·
CC(C)=N/N=C(\N)SCc1ccccc1,–,–,–,·,·,–,·,–,·,–
O=C(CCCN=C1NS(=O)(=O)c2ccccc21)OCC(=O)c1ccc(F)cc1,–,–,–,–,67.3,–,85.8,33.2,–,29.6
NC(N)=N/N=C/c1ccccc1,–,–,–,88.6,63.5,–,91.5,–,93.5,–
